Screening data deposited in PubChem by several laboratories.
In the library only some 4.6% were active in any assay of this set; here they are far more common.
PolyA inh: inhibitors of polyadenylation in S. cerevisiae | AID 1875 | 300,000 compounds, 0.02% hits | activity score, % at 12 µM | S. cerevisiae SKY197-pL101 polyadenylation reporter, beta-gal luminescence; efflux-impaired pdr1/pdr3 knockout yeast; score 100 = 6 SD above DMSO;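 active = lowest replicate activity score at least 50, where 100 means six control SD above control mean; inconclusive = lowest score under 50 but half or more replicates reach 50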;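 note: yeast exposed to compound for 9 h at 30 °C; higher score means more reporter readthrough which indicates perturbed polyadenylation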
NALP1 yeast inh: NALP1 inhibition | S. cerevisiae NALP1/ASC/caspase-1 growth, X-gal OD620, 72 h | inhibition, % at 10 µM | 280,000 compounds, 0.61% hits; in the data active = inhibition mostly above about 24%, no sharp cut-off; inactive = mostly below about 32%
DSG3 Ab inh: inhibitors of pemphigus antibody binding to human desmoglein-3 | P32926 | binding (percent of control), % at 10 µM | AID 588358 | DSG3-coupled beads, scFv-anti-DSG3-GFP binding, flow cytometry; hits give low values | 310,000 compounds, 0.48% hits;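 active = binding more than 3 SD below its plate's average and above zero; inconclusive = below that plate limit but binding exactly zero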;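 note: hits lower antibody fragment binding to DSG3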
Target sequence (P32926 whole entry, looked up, the tested form may be a part): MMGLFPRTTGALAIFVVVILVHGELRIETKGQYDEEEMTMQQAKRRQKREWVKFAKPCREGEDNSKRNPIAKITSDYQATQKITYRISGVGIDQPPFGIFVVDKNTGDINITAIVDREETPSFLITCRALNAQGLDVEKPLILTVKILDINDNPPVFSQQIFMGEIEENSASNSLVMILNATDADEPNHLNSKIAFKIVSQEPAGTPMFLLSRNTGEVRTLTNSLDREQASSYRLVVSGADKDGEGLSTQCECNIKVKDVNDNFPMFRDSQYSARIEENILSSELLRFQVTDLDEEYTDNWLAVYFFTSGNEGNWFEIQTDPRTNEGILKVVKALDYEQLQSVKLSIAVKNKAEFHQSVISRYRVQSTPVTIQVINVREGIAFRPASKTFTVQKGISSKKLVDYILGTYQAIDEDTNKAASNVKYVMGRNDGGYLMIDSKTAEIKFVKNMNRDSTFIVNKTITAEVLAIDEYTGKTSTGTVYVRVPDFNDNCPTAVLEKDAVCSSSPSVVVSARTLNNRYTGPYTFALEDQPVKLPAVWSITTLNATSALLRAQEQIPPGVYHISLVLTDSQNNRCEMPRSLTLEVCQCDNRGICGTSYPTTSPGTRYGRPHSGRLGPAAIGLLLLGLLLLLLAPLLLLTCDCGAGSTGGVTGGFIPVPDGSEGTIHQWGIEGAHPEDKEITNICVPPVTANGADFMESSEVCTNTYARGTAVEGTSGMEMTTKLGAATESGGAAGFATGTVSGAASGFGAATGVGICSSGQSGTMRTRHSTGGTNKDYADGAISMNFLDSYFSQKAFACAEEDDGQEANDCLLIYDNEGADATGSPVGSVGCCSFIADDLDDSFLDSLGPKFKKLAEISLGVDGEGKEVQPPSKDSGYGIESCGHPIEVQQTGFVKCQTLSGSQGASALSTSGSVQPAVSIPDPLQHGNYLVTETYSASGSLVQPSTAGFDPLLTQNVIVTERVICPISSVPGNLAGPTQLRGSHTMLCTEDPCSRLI
NALP3 yeast inh: blocks the NALP3 inflammasome reconstituted in yeast | Yeast reconstituted NLRP3/ASC/caspase-1, beta-gal luminescence, 24 h | inhibition, % at 10 µM | 330,000 compounds, 0.39% hits;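 active = inhibition of 50% or more; inactive = inhibition below 50%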
Arr AP2 block: blocks beta-arrestin peptide binding to AP2 adaptin; inhibition, % at 10 µM; 340,000 compounds, 0.31% hits; FITC-arrestin peptide / GST-AP2 beads, flow cytometry; AP2 beta2 appendage carries R879A mutation;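 active = inhibition above a set limit, near 3 SD of compounds lacking own fluorescence, cut at about 54% in these data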
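Material – GST-tagged AP2 beta2-adaptin appendage (R879A) on 4 µm glutathione beads · Probe or stimulus – fluorescein-tagged arrestin peptide at 50 nM final · Timing – 12 min plus 1 h, RT · Detection – bead flow cytometry, FITC channel · Read-out basis – inhibition as reduced fluorescein signal on beads, percent · Medium – PBS plus Tween 20 (0.05%) and BSA (0.1%)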
ALR inh: blocks human ALR sulfhydryl oxidase activity. 290,000 compounds, 3.8% hits. purified ALR, DTT oxidation, H2O2 HRP-luminol luminescence. inhibition, % (no concentration beside the values). P55789;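 active = mean replicate inhibition above about 79%, with every replicate also reaching it, limit read from the data; inconclusive = only one of the two criteria met; inactive = mean below limit and not every replicate reaching it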
Hits are given with their value; n = inactive; u = inconclusive; x = not tested or not shown.

SMILES | PolyA inh | NALP1 yeast inh | DSG3 Ab inh | NALP3 yeast inh | Arr AP2 block | ALR inh
Cc1ccc(S(=O)(=O)N2CCCC2)cc1C(=O)Nc1ccc(-n2cnnn2)cc1 | x | x | n | n | n | n
CCc1cc(C(=O)Nc2cc(S(=O)(=O)N3CCCCC3)ccc2N2CCN(C)CC2)sc1C | x | x | n | x | x | x
CC1CCN(C(=O)N2c3ccccc3Sc3ccccc32)CC1 | n | n | u | n | n | 89
CSc1ccc(CN2CCC(C(=O)NCc3ccc(C)cc3)CC2)cc1 | n | 25 | n | n | n | n
COc1ccc(C(=O)CSC#N)cc1OC | n | n | n | n | n | 98.8
CC(=O)N(c1ccc(C(F)(F)F)cc1)S(=O)(=O)c1ccc(N2C(=O)CCC2=O)cc1 | n | 32 | n | n | n | x
O=C(CCS(=O)(=O)c1ccc(F)cc1)Nc1ccc(N2CCN(Cc3ccccc3)CC2)cc1 | x | x | n | n | n | n
O=S(=O)(c1ccc(NC(=S)NC23CC4CC(CC(C4)C2)C3)cc1)N1CCCCC1 | x | x | n | x | x | x
Oc1c(Br)cc(/C=N/NC(=S)NCc2ccco2)cc1Br | n | n | n | n | n | 89
O=S(c1ccc2ccccc2c1)c1cnns1 (stereo unspecified) | x | n | n | n | n | 99
COc1ccc(CCNC(=O)C2CCCN(Cc3nc(-c4ccccc4C)oc3C)C2)cc1OC (stereo unspecified) | n | n | n | n | n | n
O=C1c2ccccc2C(=O)N1CCCCc1cn(C[C@H]2CC[C@@H]([C@@H]3CC[C@H](Cn4cc(CCCCN5C(=O)c6ccccc6C5=O)nn4)O3)O2)nn1 | x | x | n | n | n | n
Cc1ccn2c(=O)nc(SCC(=O)Nc3ccc4c(c3)OCCO4)nc2c1 | n | x | n | n | n | 97
C=CCn1c(N)cc(=O)nc1SCC(=O)Nc1ccc2ccccc2c1 | n | n | n | n | n | 99
COc1ccc(OC)c(N(CCN2C(=O)c3ccccc3C2=O)C(=O)C2CCC(=O)C2C)c1 (stereo unspecified) | x | x | n | x | x | x
O=C(NN=C1CCCCC1)Nc1ccccc1Cl | n | x | n | n | n | n
CCCCn1c(N)c(N(CCOC)C(=O)CSc2nnc(-c3ccco3)n2CC)c(=O)[nH]c1=O | x | x | u | n | n | n
Cc1occc1C(=O)N1CCCC(Nc2ccc(F)cc2)C1 (stereo unspecified) | n | n | n | n | n | 98.4
CCc1nc(SCC(=O)c2ccc3c(c2)OCCO3)c2ccccc2n1 | n | n | n | n | n | x
COc1ccc(/C=C(\CC(=O)O)c2nc3ccccc3s2)cc1O | n | n | n | n | n | 92
O=C(CCOc1ccccc1)Nc1cccc([N+](=O)[O-])c1 | n | n | n | n | n | n
COC(=O)c1ccccc1NC(=O)CCC(=O)N1CC(C)Oc2ccc(C)cc21 (stereo unspecified) | n | n | n | n | n | n
Cc1ccc(Sc2c([N+](=O)[O-])ncn2C)cc1 | n | n | n | n | n | 98
CCOc1ccc(C(=O)Nn2cnnc2)cc1OCC | n | x | n | n | n | n
O=C(c1cc(-c2ccc(O)cc2)on1)N1CCN(c2ccccc2)CC1 | n | n | n | n | n | 81
SMILES | PolyA inh | NALP1 yeast inh | DSG3 Ab inh | NALP3 yeast inh | Arr AP2 block | ALR inh
Cc1ccc(NC2CCCN(C(=O)c3nonc3C)C2)cc1C (stereo unspecified) | x | x | n | x | x | x
CC(C)(C)CC(C)(C)Nc1c(-c2ccc(O)cc2)nc2cnccn12 | n | x | n | n | n | 100
CN(CC(=O)Nc1ccccc1Br)C(=O)Cn1[nH]c(=O)c2ccccc2c1=O | x | x | n | n | n | x
COc1ccccc1/C=C/C(=O)NCC(=O)N/N=C/c1ccc2c(c1)OCO2 | n | n | n | n | n | 88.3
O=C1c2ccccc2NC(c2ccccc2O)N1O (stereo unspecified) | n | n | n | n | n | 91
CCN1CCN(c2ccc(S(=O)(=O)N3CCCCC3)cc2NC(=O)c2cccc(OC(F)F)c2)CC1 | n | x | n | n | n | n
Cc1noc(C)c1COC(=O)c1csc2c1CCC(C)C2 (stereo unspecified) | x | x | n | n | n | n
Cc1sc2ncnc(NCC3(N4CCOCC4)CCCCC3)c2c1C | n | 44 | x | n | n | x
COC(=O)Cn1c(=NC(=O)c2ccc([N+](=O)[O-])s2)sc2cc(Br)ccc21 | n | n | x | n | x | 98
COc1cc2c(cc1OC)C(c1cccc(C)c1)CC(=O)N2 (stereo unspecified) | n | 44 | n | n | n | n
COc1ccccc1Nc1ccc(N)cc1 | n | n | 39 | n | n | n
CCOC(=O)N1CCC(N2Cc3cccc(C(=O)Nc4ccc(N(CC)CC)cc4C)c3C2=O)CC1 | n | n | n | n | n | n
C[C@@H]1CN([C@H](C)CO)C(=O)CCCn2cc(nn2)CO[C@H]1CN(C)S(=O)(=O)c1ccc(-c2ccccc2)cc1 | x | x | n | x | x | x
COc1ccc(S(=O)(=O)NCCSCc2ccccc2C)cc1Br | n | n | n | n | n | 98
COc1cccc(C2NC(=O)c3sc(=S)n(-c4ccccc4)c3N2)c1 (stereo unspecified) | n | n | n | n | n | 97
COc1ccc(/C=N\NC(=O)CNC(=O)C2COc3ccccc3O2)cc1[N+](=O)[O-] (stereo unspecified) | n | n | n | n | n | n
CCCCCCN1C[C@H](n2cc(-c3ccc(F)cc3)nn2)[C@@H](O)C[C@@H]1c1ccc(Cl)cc1 | x | x | n | x | x | x
O=C(Nc1ccc(N2CCCCC2)cc1)c1cccnc1 | n | n | n | n | n | 98
CC(=O)NC(C)c1cc(Cl)c2ccccc2c1O (stereo unspecified) | x | x | n | n | n | n
CC(C)c1ccc(NC(=O)CCNC(=O)N2CC(=O)Nc3ccccc32)cc1 | n | n | n | n | n | n
CCN(CC)c1ccc(NC(=O)c2cnn(CC)c2)cc1 | n | n | n | n | n | 99
Cc1oc2cc(O)ccc2c(=O)c1Oc1ccc(F)cc1 | n | n | n | n | n | n
CC(=O)Nc1nc(C)c(-c2csc(Nc3ccc(O)cc3)n2)s1 | x | n | n | n | n | 99.0
CN(C)c1ccc(/C=C/C(=O)c2ccc3c(c2)OCO3)cc1 | x | x | n | n | n | 99
O=[N+]([O-])c1ccc(N2CCCC2)c([N+](=O)[O-])c1 | x | x | n | x | x | x
SMILES | PolyA inh | NALP1 yeast inh | DSG3 Ab inh | NALP3 yeast inh | Arr AP2 block | ALR inh
OCCC1CN(Cc2cccn2-c2nccs2)CCN1C1CCCCC1 (stereo unspecified) | n | 25 | n | n | n | n
COc1ccccc1NC(=O)NCCN1CCNC1=O | n | n | x | n | n | n
O=C(c1ccc(Cl)c(S(=O)(=O)NCc2cccnc2)c1)N1CCCC1 | x | x | n | n | n | x
CC(=O)Nc1ccc(C(=O)OCC(=O)Nc2c(C)n(C)n(-c3ccccc3)c2=O)cc1 | x | x | x | n | n | n
NC(=O)CSc1oc(-c2ccco2)nc1S(=O)(=O)c1ccc(F)cc1 | n | n | n | n | n | n
COc1cc(-c2nc3cnccn3c2Nc2ccccc2)ccc1O | n | n | n | n | n | u
